Laboratory results from ChEMBL document CHEMBL1142429, “Identification of ACE pharmacophore in the phosphonopeptide metabolite K-26” (Bioorg Med Chem Lett, 2008).

Assay: Inhibition of ACE
Summary of the method: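 Enzyme source: rabbit lung acetone powder, extracted by soaking in 100 mM borate buffer, then ultracentrifuged. Extract preincubated 5 min with a range of inhibitor concentrations. Reaction started with a 1 mM solution of chromogenic substrate FAPGG. Initial hydrolysis rate followed continuously as absorbance change at 340 nm over time. IC50 from triplicate measurements fitted to a sigmoidal dose-response curve. Captopril run in parallel as benchmark.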

SMILES	IC50 [µM]
CC[C@@H](C)[C@H](N)C(=O)N[C@@H](Cc1ccc(O)cc1)C(=O)N[C@H](Cc1ccc(O)cc1)C(=O)O	> 1000
CC[C@@H](C)[C@H](NC(C)=O)C(=O)N[C@@H](Cc1ccc(O)cc1)C(=O)N[C@H](Cc1ccc(O)cc1)C(=O)O	2000
CC[C@@H](C)[C@H](N)C(=O)N[C@@H](Cc1ccc(O)cc1)C(=O)N[C@H](Cc1ccc(O)cc1)P(=O)(O)O	54.6
CCOP(=O)(OCC)[C@H](Cc1ccc(O)cc1)NC(=O)[C@H](Cc1ccc(O)cc1)NC(=O)[C@@H](NC(C)=O)[C@H](C)CC	383
CC[C@@H](C)[C@H](N)C(=O)N[C@@H](Cc1ccc(O)cc1)C(=O)N[C@@H](Cc1ccc(O)cc1)C(=O)O	236

Stronger by IC50, values ahead:

IC50 [µM]	SMILES
21	CC[C@@H](C)[C@H](NC(C)=O)C(=O)N[C@@H](Cc1ccc(O)cc1)C(=O)N[C@@H](Cc1ccc(O)cc1)C(=O)O
0.234	CC[C@@H](C)[C@H](N)C(=O)N[C@@H](Cc1ccc(O)cc1)C(=O)N[C@@H](Cc1ccc(O)cc1)P(=O)(O)O
0.139	CC[C@@H](C)[C@H](NC(C)=O)C(=O)N[C@@H](Cc1ccc(O)cc1)C(=O)N[C@H](Cc1ccc(O)cc1)P(=O)(O)O
0.0144	CC[C@@H](C)[C@H](NC(C)=O)C(=O)N[C@@H](Cc1ccc(O)cc1)C(=O)N[C@@H](Cc1ccc(O)cc1)P(=O)(O)O
0.0077	C[C@H](CS)C(=O)N1CCC[C@H]1C(=O)O [CAPTOPRIL]
